Measured values: ChEMBL document CHEMBL1123928, “Inhibition of human sputum elastase by substituted 2-pyrones” (J Med Chem, 1987)
Values after ≈ are worked out from the molar mass of the structure shown.

Legend:
alpha-chymotrypsin [1] = assay: (§1) Solubility against bovine alpha-chymotrypsin; assay type: ADME, Bos taurus; details: cattle
Procedure, shortened: (§2)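 Single-point screen run under the HSE assay conditions (0.1 M HEPES, 0.5 M NaCl, 14.8% Me2SO, pH 7.5, 37 °C). One inhibitor concentration near its solubility limit: 25, 10, 1000 or 200 μM depending on compound. One substrate concentration at 0.29 Km; porcine elastase Km 2600 μM. Each run at least twice; p-nitrophenol read at 400 nm.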

pancreatic elastase = pancreatic elastase (Sus scrofa, UniProt P00772+P08419); assay: Solubility against porcine pancreatic elastase; assay type: ADME, protein assay; details: pig; procedure, shortened: as §2
Neutrophil elastase = biological target: T1, Neutrophil elastase (Homo sapiens, UniProt P08246); assay: (§3) Evaluated for inhibition of the human sputum elastase (HSE)
T1 sequence (P08246 whole entry): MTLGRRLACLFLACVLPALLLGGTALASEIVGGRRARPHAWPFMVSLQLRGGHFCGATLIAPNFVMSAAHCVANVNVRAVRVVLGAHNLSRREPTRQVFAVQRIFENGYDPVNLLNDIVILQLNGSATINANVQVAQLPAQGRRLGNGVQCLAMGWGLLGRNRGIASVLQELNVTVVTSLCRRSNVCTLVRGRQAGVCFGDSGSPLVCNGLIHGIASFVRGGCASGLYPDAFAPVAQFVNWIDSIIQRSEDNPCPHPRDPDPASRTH
Procedure, shortened: (§4)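 HSE from sputum prepared in 50 mM NaOAc/0.45 M NaCl pH 5.5. Assay in 0.1 M HEPES, 0.5 M NaCl, 14.8% Me2SO, pH 7.5, 37 °C. Inhibitor at two or more concentrations (4–250 μM depending on compound). […] Ki from Hanes–Woolf plots with Dixon-type replots.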

[2] = biological target: T2, trypsin (Serine protease 1) (Bos taurus, UniProt P00760); assay: Solubility against bovine trypsin; assay type: ADME; details: cattle; procedure, shortened: as §2
T2 sequence (P00760 whole entry): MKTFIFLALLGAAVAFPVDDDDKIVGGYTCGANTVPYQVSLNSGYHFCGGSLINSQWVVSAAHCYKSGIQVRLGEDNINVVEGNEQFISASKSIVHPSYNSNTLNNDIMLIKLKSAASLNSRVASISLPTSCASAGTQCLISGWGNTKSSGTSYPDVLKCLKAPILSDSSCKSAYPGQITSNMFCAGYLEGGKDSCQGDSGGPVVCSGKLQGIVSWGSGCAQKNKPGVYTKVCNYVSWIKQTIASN

[3] = Evaluated for uncompetitive inhibition of the human sputum elastase (HSE); procedure, shortened: as §4
[4] = Evaluated for Non-competitive inhibition of the human sputum elastase (HSE); procedure, shortened: as §4
[5] = as §3; assay type: functional; procedure, shortened: as §4
alpha-chymotrypsin [6] = assay: as §1; assay type: ADME, organism-based, Bos taurus; details: cattle; procedure, shortened: as §2
[7] = Evaluated for inhibition of the human sputum elastase (HSE) at 1000 micro M; No activity

Row | SMILES | inhibitor concentration tested (near solubility limit) (alpha-chymotrypsin [1]) [µM] | inhibitor concentration tested (near solubility limit) (pancreatic elastase) [µM] | Ki (Neutrophil elastase) [µM] | solubility [2] [µM] | Ki [3] [µM] | Ki [4] [µM] | Ki [5] [µM] | solubility (alpha-chymotrypsin [6]) [µM] | Ki [7]
1 | CCCCCCCCCc1cc(OC)cc(=O)o1 | 200 | 200 |  | 200 (≈ 50.5 µg/mL) | 130 |  |  |  | 
2 | CCCCCCCc1cc(O)cc(=O)o1 | 200 | 200 | 1100 | 200 (≈ 42.1 µg/mL) |  |  |  |  | 
3 | CCOC(=O)C(=O)/C=C1\C=C(OC)C=C(O)O1 | 200 | 200 | 120 | 200 (≈ 48 µg/mL) |  |  |  |  | 
4 | CCCCCc1cc(O)cc(=O)o1 | 200 | 200 | 1700 | 200 (≈ 36.4 µg/mL) |  |  |  |  | 
5 | CCCCCCCc1cc(OC)cc(=O)o1 | 200 | 200 |  | 200 (≈ 44.9 µg/mL) | 140 |  |  |  | 
6 | CCCCCOC(=O)C(=O)/C=C1\C=C(OC)C=C(O)O1 | 200 | 200 | 410 | 200 (≈ 56.5 µg/mL) |  |  |  |  | 
7 | CCCCOC(=O)C(=O)/C=C1\C=C(OC)C=C(O)O1 | 200 | 200 | 350 | 200 (≈ 53.7 µg/mL) |  |  |  |  | 
8 | COC1=C/C(=C\C(=O)C(=O)O)OC(O)=C1 | 1000 | 1000 |  | 1000 (≈ 212 µg/mL) |  |  |  |  | No inhibitory activity

Results, then the compound that gave them:

Row | inhibitor concentration tested (near solubility limit) (alpha-chymotrypsin [1]) [µM] | inhibitor concentration tested (near solubility limit) (pancreatic elastase) [µM] | Ki (Neutrophil elastase) [µM] | solubility [2] [µM] | Ki [3] [µM] | Ki [4] [µM] | Ki [5] [µM] | solubility (alpha-chymotrypsin [6]) [µM] | Ki [7] | SMILES
9 | 25 | 25 | 15 | 25 (≈ 8.41 µg/mL) |  |  |  |  |  | CCCCCCCC(=O)c1c(O)cc(CCCCCCC)oc1=O
10 | 200 | 200 |  | 200 (≈ 50.5 µg/mL) |  | 400 |  |  |  | CCCCCCCC(=O)c1c(O)cc(C)oc1=O
11 | 200 | 200 |  | 200 (≈ 53.3 µg/mL) |  |  | 83 |  |  | CCCCCCCCCCCc1cc(O)cc(=O)o1
12 | 200 | 200 |  | 200 (≈ 44.9 µg/mL) |  | 2000 |  |  |  | CCCCCC(=O)c1c(O)cc(C)oc1=O
13 | 200 | 200 | 400 | 200 (≈ 47.7 µg/mL) |  |  |  |  |  | CCCCCCCCCc1cc(O)cc(=O)o1
14 |  | 10 |  | 10 (≈ 4.49 µg/mL) |  |  |  | 10 (≈ 4.49 µg/mL) |  | CCCCCCCCCCCC(=O)c1c(O)cc(CCCCCCCCCCC)oc1=O
15 | 25 | 25 | 4.6 | 25 (≈ 9.11 µg/mL) |  |  |  |  |  | CCCCCCCCC(=O)c1c(O)cc(CCCCCCCC)oc1=O
16 | 200 | 200 |  | 200 (≈ 56.1 µg/mL) |  | 250 |  |  |  | CCCCCCCCCC(=O)c1c(O)cc(C)oc1=O
17 | 200 | 200 |  | 200 (≈ 61.7 µg/mL) |  | 54 |  |  |  | CCCCCCCCCCCC(=O)c1c(O)cc(C)oc1=O
18 | 25 | 25 |  | 25 (≈ 7.01 µg/mL) |  | 67 |  |  |  | CCCCCC(=O)c1c(O)cc(CCCCC)oc1=O
19 | 25 | 25 | 7.9 | 25 (≈ 9.81 µg/mL) |  |  |  |  |  | CCCCCCCCCC(=O)c1c(O)cc(CCCCCCCCC)oc1=O
